Published values gathered from unrelated publications.
Protocols differ between the studies behind these lines.

SMILES | system | conditions | measurement | value
COC1=CC(c2ccc[nH]2)=N/C1=C\c1[nH]c(Cc2ccc(OC(F)(F)F)cc2)cc1Cc1ccc(OC(F)(F)F)cc1 | male CD-1 mouse, liver | oral, 40 mg/kg, single dose | MRT(0-t) | 22.2 h
C[C@@H]1COCCN1c1cc(=O)n2c(n1)N(Cc1cncc(Cl)c1)[C@H](C(F)(F)F)CC2 | C57BL/6 mouse, plasma | intraperitoneal, 10 mg/kg, single dose | MRT(0-t) | 0.45 h
Cc1nc2ccc(OCc3ccc(C(F)(F)F)cc3)cc2[nH]1 | male BALB/c mouse, plasma | oral, 10 mg/kg | MRT(0-inf) | 4.04 h
CC[C@H](C)[C@H](NC(=O)[C@H](CCC(=O)O)NC(=O)[C@H](CCC(=O)O)NC(=O)[C@@H]1CCCN1C(=O)[C@H](CO)NC(=O)[C@H](C)NC(=O)[C@H](CC(=O)O)NC(=O)[C@H](CCC(=O)O)NC(=O)[C@H](CCC(=O)O)NC(=O)[C@@H]1CCCN1C(=O)[C@H](CCCCNC(=O)COCCOCCNC(=O)COCCOCCNC(=O)CC[C@H](NC(=O)CCCCCCCCCCCCCCCCC(=O)O)C(=O)O)NC(=O)[C@H](C)NC(=O)[C@@H]1CCCN1C(=O)[C@H](C)NC(=O)CC(C)C)C(=O)N[C@@H](CCC(N)=O)C(=O)N[C@@H](CCCNC(=N)N)C(=O)N[C@@H](Cc1ccc(O)cc1)C(=O)N[C@@H](Cc1ccc(O)cc1)C(=O)N[C@H](C(=O)N[C@@H](CO)C(=O)N[C@@H](CC(C)C)C(=O)N[C@@H](CCCNC(=N)N)C(=O)N[C@@H](Cc1c[nH]cn1)C(=O)N[C@@H](Cc1ccc(O)cc1)C(=O)N[C@@H](Cc1ccc(O)cc1)C(=O)N[C@@H](CC(N)=O)C(=O)N[C@@H](Cc1c[nH]c2ccccc12)C(=O)N[C@@H](CC(C)C)C(=O)N[C@H](C(=O)N[C@@H](CCCNC(=N)N)C(=O)N[C@@H](CCC(N)=O)C(=O)N[C@@H](CCCNC(=N)N)C(=O)N[C@@H](Cc1ccc(O)cc1)C(N)=O)[C@@H](C)O)C(C)C | male NMRI mouse, plasma | subcutaneous, 30 nmol/kg, single dose | MRT | 18 h
Cc1ccc(CCC(=O)Nc2nnc(S(N)(=O)=O)s2)cc1 | male BALB/c mouse, plasma | oral, 20 mg/kg | MRT | 3.74 h
O=C1CCC(N2Cc3cc(C4CCN(Cc5ccccc5)CC4)ccc3C2=O)C(=O)N1 (stereo not shown) | male CD-1 mouse, plasma | intravenous, 1 mg/kg | MRT(0-inf) | 3.34 h
COC1=CC(c2ccc[nH]2)=N/C1=C\c1cc(Cc2ccc(OC(F)(F)F)cc2)c(C)[nH]1.Cl | male CD-1 mouse, plasma | oral, 40 mg/kg, single dose | MRT(0-t) | 34.4 h
CCOC(=O)c1c(NC(=O)CNC(C)C)sc2c1CCCCC2 | male mouse, plasma | intraperitoneal, 5 mg/kg, single dose | MRT(0-inf) | 1.79 h
OCc1nc2ccc(NCc3ccc(C(F)(F)F)cc3)cc2[nH]1 | male BALB/c mouse, plasma | intravenous, 1 mg/kg | MRT(0-inf) | 1.1 h
CCOC(=O)C1=C(CN2CCC[C@@H]2C(=O)Nc2ccc(B(O)O)cc2)NC(c2nccs2)=N[C@H]1c1ccc(F)cc1Br | CD-1 mouse, plasma | oral, 10 mg/kg | MRT(0-inf) | 1 h
